Columns and labels:
[1] = folding enthalpy; higher = less favourable; fluorescence melt of hairpins on a sequencing array, two-state fit; settings: sodium 0.088 M
In short: (§1)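 To match UV melts, fitted temperatures were raised by 9.35 °C. These fits were bootstrapped two-state models that gave melting temperature and folding enthalpy, combined by inverse variance over four replicates. The input was normalised Cy3 fluorescence of library hairpins with annealed Cy3 and quencher oligos on a sequenced MiSeq flow cell, imaged in 50 mM Na-HEPES pH 8.0, 25 mM NaCl in 2.5 °C steps up to 60 °C.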

[2] = melting temperature; fluorescence melt of hairpins on a sequencing array, two-state fit, raised by 9.35 °C to match UV melts; settings: sodium 0.088 M
In short: as §1

| Sequence | folding enthalpy [1] [kcal/mol] | Tm [2] [°C] |
| --- | --- | --- |
| GTAATGGGAAACCATCAC ((.((((....)))).)) | -17.7 | 28.8 |
| GTAATTGGAAACAATCAC ((.((((....)))).)) | -11.6 | 27.4 |
| GTACACACGAAAGTGTAC (((..(((....)))))) | -16.6 | 46.5 |
| GTACACGAAAGTGAGTAC ((((((....)))..))) | -15.6 | 36.5 |
| GTACACGAAAGTGTATAC ((((((....)))..))) | -12.1 | 43.6 |
| GTACACGAAAGTGTGTAC ((((((....)))..))) | -13.8 | 46 |
| GTACACGGAAACATGTAC (((((.(....).))))) | -28.3 | 34.2 |
| GTACAGACGAAAGTCTAC (((..(((....)))))) | -11.5 | 29.8 |
| GTACAGCGAAAGCTATAC (((.(((....))).))) | -18 | 36.9 |
| GTACAGGGAAACCTGTGC (.(((((....))))).) | -20.9 | 49.8 |
| GTACATCCGAAAGGATAC (((..(((....)))))) | -12.1 | 29.6 |
| GTACATGCGAAAGCATAC (((..(((....)))))) | -8.62 | 28.7 |
| GTACATGGAAACATGCAC ((.((((....)))).)) | -22.7 | 39.2 |
| GTACCACGAAAGTGATAC (((.(((....))).))) | -24.3 | 43.7 |
| GTACCAGGAAACCGGTAC (((((.(....).))))) | -35.7 | 46.9 |
| GTACCAGGAAACTAGTAC ((((.((....)).)))) | -15.3 | 28.7 |
| GTACCCACGAAAGTGTAC (((..(((....)))))) | -11.5 | 26.2 |
| GTACCCGAAAGGGCTAC ((((((....))).))) | -15.3 | 40.2 |
| GTACCCGAAAGGGCTTAC ((((((....)))..))) | -11.2 | 27.1 |

| Sequence | folding enthalpy [1] [kcal/mol] | Tm [2] [°C] |
| --- | --- | --- |
| GTACCCGAAAGGGGTAC ((((((....))).))) | -27.8 | 59.2 |
| GTACCCGGAAACGGATAC (((.(((....))).))) | -24.3 | 42.2 |
| GTACCGAAAGGTAC (((((....))))) | -27 | 65.9 |
| GTACCGCGAAAGCGATAC (((.(((....))).))) | -23.6 | 48.5 |
| GTACCGCGAAAGCGCTAC (((.(((....))).))) | -12.2 | 35.9 |
| GTACCTCGAAAGAGATAC (((.(((....))).))) | -28.3 | 38.7 |
| GTACCTCGAAAGAGCTAC (((.(((....))).))) | -11.1 | 30.2 |
| GTACCTCGAAAGAGTAC (((.(((....)))))) | -20.8 | 42.5 |
| GTACGACGAAAGTCCTAC (((.(((....))).))) | -13.2 | 31.9 |
| GTACGAGCGAAAGCTTAC (((..(((....)))))) | -8.2 | 22.6 |
| GTACGAGGAAACTTGTGC (.((.((....)).)).) | -16.8 | 33 |
| GTACGCCGAAAGGCCTAC (((.(((....))).))) | -10.9 | 39.2 |
| GTACGCCGAAAGGCTTAC (((.(((....))).))) | -21.5 | 46.3 |
| GTACGCGAAAGCGGCTAC ((((((....)))..))) | -10.4 | 42.1 |
| GTACGCGAAAGCGGTAC ((((((....))).))) | -16.6 | 56.5 |
| GTACGCGAAAGCGTTAC ((((((....))).))) | -11 | 46.8 |
| GTACGCGAAAGCGTTTAC ((((((....)))..))) | -7.31 | 29.1 |
| GTACGCGCGAAAGCGTAC (((..(((....)))))) | -20.2 | 61.3 |
| GTACGCGGAAACGTGTGC (.((.((....)).)).) | -20.8 | 46.2 |

— the array DNA melting data of Ke et al. (doi:10.1101/2024.01.08.574731)
